# Tests used:
# [1] = system: Vero; experiment: Cytotoxicity against african green monkey Vero cells; type: cell-based; conditions: Chlorocebus sabaeus
# Summary of the method: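 Cytotoxicity tested on VERO cells (ATCC CCL-81) in parallel with the MIC work. Read-out is IC50 in μg/mL.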
# [2] = system: Mycobacterium tuberculosis; experiment: Antimycobacterial activity against Mycobacterium tuberculosis H37Rv at 32 ug/mL by microplate alamar blue assay; type: functional
# [3] = system: Mycobacterium tuberculosis; experiment: Antimycobacterial activity against Mycobacterium tuberculosis H37Rv at 64 ug/mL by microplate alamar blue assay; type: functional
# [4] = system: Mycobacterium tuberculosis; experiment: Antimycobacterial activity against Mycobacterium tuberculosis H37Rv by microplate alamar blue assay; type: functional
# [5] = system: Mycobacterium tuberculosis; experiment: Antimycobacterial activity against Mycobacterium tuberculosis H37Rv at 16 ug/mL by microplate alamar blue assay; type: functional
# [6] = Selectivity index, ratio of IC50 for against african green monkey VERO cells to MIC for Mycobacterium tuberculosis H37Rv; type: functional
# [7] = system: Mycobacterium tuberculosis; experiment: Antimycobacterial activity against Mycobacterium tuberculosis H37Rv at 4 ug/mL by microplate alamar blue assay; type: functional
# [8] = system: Mycobacterium tuberculosis; experiment: Antimycobacterial activity against Mycobacterium tuberculosis H37Rv at 2 ug/mL by microplate alamar blue assay; type: functional
# [9] = system: Mycobacterium tuberculosis; experiment: Antimycobacterial activity against Mycobacterium tuberculosis H37Rv at 8 ug/mL by microplate alamar blue assay; type: functional
# [10] = system: Mycobacterium tuberculosis; experiment: Antimycobacterial activity against Mycobacterium tuberculosis H37Rv at 128 ug/mL by microplate alamar blue assay; type: functional
SMILES,IC50 [1] [µg/mL],inhibition at 32 µg/mL [2] [%],inhibition at 64 µg/mL [3] [%],MIC [4] [µg/mL],inhibition at 16 µg/mL [5] [%],Selectivity Index [6],inhibition at 4 µg/mL [7] [%],inhibition at 2 µg/mL [8] [%],inhibition at 8 µg/mL [9] [%],inhibition at 128 µg/mL [10] [%]
C=C(CC[C@@H](C)[C@H]1CC[C@H]2[C@@H]3CC=C4C[C@@H](O)CC[C@]4(C)[C@H]3CC[C@]12C)C(C)C,> 128,43,40,120,33,,,,,
CC[C@@H](CC[C@@H](C)[C@H]1CC[C@H]2[C@@H]3C(C=O)=C4C[C@@H](O)CC[C@]4(C)[C@H]3CC[C@]12C)C(C)C,26.6,99,99,3.8,98,7,97,29,99,99
CC(C)C(=O)CC[C@@H](C)[C@H]1CC[C@H]2[C@@H]3C(C=O)=C4C[C@@H](O)CC[C@]4(C)[C@H]3CC[C@]12C,43.8,96,100,13.6,92,3.2,67,52,83,99
CC(C)CCC[C@@H](C)[C@H]1CC[C@H]2[C@@H]3C(C=O)=C4C[C@@H](O)CC[C@]4(C)[C@H]3CC[C@]12C,> 128,99,99,15,96,>9,34,10,51,99
CC(C)[C@@H](C)[C@]1(C)C[C@@H]1[C@@H](C)[C@H]1CC[C@H]2[C@@H]3C(C=O)=C4C[C@@H](O)CC[C@]4(C)[C@H]3CC[C@]12C,54.7,98,99,12.7,96,4.3,33,17,81,99
CC(C)[C@@H](C)CC[C@@H](C)[C@H]1CC[C@H]2[C@@H]3CC=C4C[C@@H](O)CC[C@]4(C)[C@H]3CC[C@]12C,> 128,31,41,> 128,21,,14,15,23,58
CC(C)[C@@H](C)CC[C@@H](C)[C@H]1CC[C@H]2[C@@H]3C(C=O)=C4C[C@@H](O)CC[C@]4(C)[C@H]3CC[C@]12C,42.3,99,100,3.9,99,10.8,94,39,97,99
CC(C)[C@@H](C)[C@]1(C)C[C@@H]1[C@@H](C)[C@H]1CC[C@H]2[C@@H]3CC=C4C[C@@H](O)CC[C@]4(C)[C@H]3CC[C@]12C,> 128,13,18,> 128,10,,,,,38
"CCC(CC[C@@H](C)[C@H]1CC[C@H]2[C@@H]3CC=C4C[C@@H](O)CC[C@]4(C)[C@H]3CC[C@]12C)C(C)C (single isomer, unassigned) [BETA-SITOSTEROL]",> 128,31,48,> 128,32,,8,-1,7,45
CC(C)CCC[C@@H](C)[C@H]1CC[C@H]2[C@@H]3CC=C4C[C@@H](O)CC[C@]4(C)[C@H]3CC[C@]12C [CHOLESTEROL],> 128,13,24,> 128,33,,,,,57
C=C(CC[C@@H](C)[C@H]1CC[C@H]2[C@@H]3C(C=O)=C4C[C@@H](O)CC[C@]4(C)[C@H]3CC[C@]12C)C(C)C [PARGUESTEROL A],51,99,99,7.8,105,6.5,69,52,91,99
CO[C@H]1/C=C/O[C@@]2(C)Oc3c(C)c(O)c4c(O)c(c(/C=N/N5CCN(C)CC5)c(O)c4c3C2=O)NC(=O)/C(C)=C\C=C\[C@H](C)[C@H](O)[C@@H](C)[C@@H](O)[C@@H](C)[C@H](OC(C)=O)[C@@H]1C [RIFAMPIN],,100,100,0.06,99,,73,,94,100
